Measurements pooled from the literature.
TEK: Angiopoietin-1 receptor (TEK, Homo sapiens, UniProt Q02763)
TEK Y897S: Angiopoietin-1 receptor (TEK, Homo sapiens, UniProt Q02763, Y897S)

For `N#Cc1ccc(Nc2ccc3[nH]c(=O)[nH]c3c2)c(Cl)c1`, the remaining binding was 85% (TEK; cell-free assay; competition with immobilised ligand; 1 µM).
`COc1cc(/C=C/C(=O)CC(=O)/C=C/c2ccc(O)c(OC)c2)ccc1O` has an activity vs control of 112% (TEK; enzyme activity; inhibitor; 1 µM).
`CCN(CC)CCNC(=O)c1c(C)[nH]c(/C=C2\C(=O)Nc3ccc(F)cc32)c1C` has an inhibition of -2% (TEK; enzyme activity; inhibitor; 0.3 µM).
`Cc1cc(NC(=O)c2cccc3cc(-c4cccc5[nH]nc(N)c45)ccc23)ccc1F` gave an activity vs control of 93% (Angiopoietin-1 receptor (TEK, Homo sapiens, UniProt Q02763, R849W); enzyme activity; inhibitor; 0.1 µM).
`CCCOc1ccc(OC)c(F)c1C(=O)c1ccc(C(=O)N[C@@H]2CNC[C@H]2NC(=O)c2ccc3[nH]ncc3c2)cc1` gave a remaining activity of 47% (TEK Y897S; enzyme activity; inhibitor; 10 µM).
For `Cc1ccc(Nc2nccc(N(C)c3ccc4c(C)n(C)nc4c3)n2)cc1S(N)(=O)=O`, the remaining signal was 69.3% (TEK; cell-free assay; 0.5 µM).
With `CC/C(=N\NC(=O)NCc1cccc(O)c1)c1ccc(O)c(C)c1O` the inhibition was -0.2% (TEK; enzyme activity; inhibitor; 0.1 µM).
`CCCS(=O)(=O)Nc1ccc(F)c(C(=O)c2c[nH]c3ncc(-c4ccc(Cl)cc4)cc23)c1F` gave an inhibition of under 10% (TEK; enzyme activity; inhibitor; 1 µM).
For `CNCc1ccccc1-c1csc([C@@H](C)Nc2nc(C)nc3cc(OC)c(OC)cc23)c1`, the remaining binding was 87% (TEK; cell-free assay; competition with immobilised ligand; 1 µM).
`Cc1cnc(NC2CCOCC2)nc1-n1cnc(C(=O)NC(CN)c2cc(F)cc(Cl)c2)c1` (centres unmarked) gave a remaining activity of 105% (TEK; enzyme activity; inhibitor; radiometric; 1 µM).
With `CC(C)(C)c1nc(-c2cccc(NS(=O)(=O)c3c(F)cccc3F)c2F)c(-c2ccnc(N)n2)s1` the remaining activity was 58% (TEK; enzyme activity; inhibitor; radiometric; 1 µM).
`O=C(Nc1cnc(Oc2ccc(F)cc2)nc1)N1CCc2ncccc2[C@@H]1c1ccc(F)cc1` has a remaining binding of 93% (TEK; cell-free assay; competition with immobilised ligand; 1 µM).
`O=C(Nc1cnn(-c2csc(C(=O)NC3COC3)c2)c1)Nc1c(F)cccc1Cl` has a remaining activity of 105% (TEK; enzyme activity; inhibitor; 5 µM).
With `CNC(=O)c1cc2c(Oc3ccc(NC(=O)C4(C(=O)Nc5ccc(F)cc5)CC4)cc3)ccnc2cc1OC` the inhibition was 96% (TEK Y897S; enzyme activity; inhibitor; radiometric; 1 µM).
The remaining binding of `CCOCCn1cc(C(=O)Nc2ccc(-n3nc(-c4cccnc4)cc3C(F)(F)F)cn2)ccc1=O` is reported as 87% (TEK; cell-free assay; competition with immobilised ligand; 1 µM).
For `COc1cc(Nc2cnc(C#N)c(O[C@H](C)CN(C)C)n2)ncc1-c1cnn(C)c1`, the remaining activity was 90% (TEK; enzyme activity; inhibitor; radiometric; 10 µM).
For `O=C(CSc1nc2nccnc2c(=O)n1CCc1ccccc1)Nc1nccs1`, the inhibition was 6% (TEK; enzyme activity; inhibitor; 10 µM).
For `CN([C@@H]1CCc2c(CC(=O)O)c3ccccc3n2C1)S(=O)(=O)c1ccc(F)cc1`, the remaining binding was 92% (TEK; cell-free assay; competition with immobilised ligand; 1 µM).
The remaining signal of `Cc1ccc(NC(=O)c2ccc(CN3CCN(C)CC3)cc2)cc1Nc1nc(-c2cccnc2)cs1` is reported as 97.2% (TEK; cell-free assay; 0.5 µM).
`CCCCN(CCCC)C(=O)CN1C[C@@H](c2cc(OC)c3c(c2)OCO3)[C@H](C(=O)O)[C@H]1CC(C)(C)CCC` has a remaining binding of 100% (TEK; cell-free assay; competition with immobilised ligand; 1 µM).
`Cc1ccc(C(=O)Nc2ccc(CN3CCN(C)CC3)c(C(F)(F)F)c2)cc1C#Cc1cnc2cccnn12` gave a remaining signal of 5.2% (TEK; cell-free assay; 23.5 nM).
`CCCOc1ccc([C@H]2[C@H](C(=O)O)[C@@H](c3ccc4c(c3)OCO4)CN2CC(=O)Nc2c(CC)cccc2CC)cc1` has a remaining binding of 100% (TEK; cell-free assay; competition with immobilised ligand; 1 µM).
With `COc1cc(Cl)c(C(=O)N[C@@H](CN[C@H]2CC[C@@H](N)CC2)Cc2ccc(C#N)cc2)cc1-c1ccc(CN[C@H](C)c2ccc(C)cc2)o1` the remaining activity was 79% (TEK; enzyme activity; inhibitor; 1 µM).
